{"source": "ChEMBL document CHEMBL3621151", "about": "“Orally bioavailable Syk inhibitors with activity in a rat PK/PD model” (Bioorg Med Chem Lett, 2015)", "key": {"[1]": {"assay": "Drug uptake in Lewis rat blood at 3 mg/kg, po measured after 4 hrs", "format": "ADME, organism-based", "conditions": "read-out: Drug uptake", "in_short": "(§1)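 Lewis rats were given a single oral dose of 3 mg/kg. Blood was sampled at 2, 4, 8 and 24 h for compound levels. Ex vivo, peripheral blood monocytes were stimulated through FcγR with anti-CD32 antibody, and SLP76 phosphorylation was quantified as % pSLP76.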"}, "Rattus norvegicus [2]": {"tested_on": "Rattus norvegicus", "assay": "In vivo inhibition of Syk in Lewis rat assessed as reduction in antiCD32-antibody-induced SLP76 phosphorylation in peripheral blood monocytes at 3 mg/kg, po measured after 4 hrs relative to vehicle-treated control", "format": "functional", "in_short": "as §1"}, "Salmonella typhimurium": {"tested_on": "Salmonella typhimurium", "assay": "Toxicity in Salmonella typhimurium by Ames test", "format": "organism-based", "conditions": "salmonella enterica subsp. enterica serovar typhimurium"}, "[3]": {"assay": "Clearance in Sprague-Dawley rat at 1 mg/kg, iv and 3 mg/kg, po administered as cassette dosing", "format": "ADME, organism-based", "conditions": "in vivo", "in_short": "(§2)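 Cassette dosing in Sprague Dawley rats: iv 1 mg/kg in NMP/PEG200 (3:7) and po 3 mg/kg in CMC/water/Tween (0.5:99:0.5). Dose-normalized values are marked as such.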"}, "Aurora kinase B": {"target": "Aurora kinase B (Homo sapiens, UniProt Q96GD4)", "sequence (Q96GD4 whole entry)": "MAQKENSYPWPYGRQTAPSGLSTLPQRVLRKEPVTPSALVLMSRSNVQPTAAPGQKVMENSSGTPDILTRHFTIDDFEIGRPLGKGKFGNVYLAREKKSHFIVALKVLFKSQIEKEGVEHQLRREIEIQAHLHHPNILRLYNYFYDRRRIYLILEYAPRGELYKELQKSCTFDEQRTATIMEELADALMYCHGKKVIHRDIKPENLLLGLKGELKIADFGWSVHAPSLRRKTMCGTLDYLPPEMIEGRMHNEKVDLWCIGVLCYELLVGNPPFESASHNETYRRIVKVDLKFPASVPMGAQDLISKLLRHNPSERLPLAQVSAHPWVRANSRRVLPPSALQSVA", "assay": "Inhibition of aurora B kinase (unknown origin) by cell based assay"}, "[4]": {"assay": "Drug uptake in Lewis rat blood at 3 mg/kg, po measured after 2 hrs", "format": "ADME, organism-based", "conditions": "read-out: Drug uptake", "in_short": "as §1"}, "Blood": {"tested_on": "Blood", "assay": "Drug level in rat blood at 1 mg/kg, iv", "format": "ADME, organism-based", "conditions": "in vivo", "in_short": "(§3)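 Rats received a single iv dose of 1 mg/kg. Compound concentrations were measured in blood, liver and kidney and expressed as ng/g.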"}, "Liver microsome [5]": {"tested_on": "Liver microsome", "assay": "Drug metabolism in human liver microsomes assessed as lactam hydroxylation", "format": "ADME"}, "Rattus norvegicus [6]": {"tested_on": "Rattus norvegicus", "assay": "In vivo inhibition of Syk in Lewis rat assessed as reduction in antiCD32-antibody-induced SLP76 phosphorylation in peripheral blood monocytes at 3 mg/kg, po measured after 24 hrs relative to vehicle-treated control", "format": "functional, organism-based", "in_short": "as §1"}, "[7]": {"target": "T1, Tyrosine-protein kinase SYK (Homo sapiens, UniProt P43405)", "assay": "Inhibition of Syk in anti-CD32 stimulated CD14+ human monocytes in presence of 90% human blood assessed as phospho-SLP76 level preincubated for 30 mins followed by anti-CD32 stimulation measured after 5 mins by flow cytometric analysis"}, "Kidney": {"tested_on": "Kidney", "assay": "Drug level in rat kidney at 1 mg/kg, iv", "format": "ADME, organism-based", "conditions": "in vivo", "in_short": "as §3"}, "Liver microsome [8]": {"tested_on": "Liver microsome", "assay": "Drug metabolism in rat liver microsomes assessed as pyrazole N-demethylation", "format": "ADME"}, "[9]": {"target": "T2, Voltage-gated inwardly rectifying potassium channel KCNH2 (Homo sapiens, UniProt Q12809)", "T2 sequence (Q12809 whole entry)": "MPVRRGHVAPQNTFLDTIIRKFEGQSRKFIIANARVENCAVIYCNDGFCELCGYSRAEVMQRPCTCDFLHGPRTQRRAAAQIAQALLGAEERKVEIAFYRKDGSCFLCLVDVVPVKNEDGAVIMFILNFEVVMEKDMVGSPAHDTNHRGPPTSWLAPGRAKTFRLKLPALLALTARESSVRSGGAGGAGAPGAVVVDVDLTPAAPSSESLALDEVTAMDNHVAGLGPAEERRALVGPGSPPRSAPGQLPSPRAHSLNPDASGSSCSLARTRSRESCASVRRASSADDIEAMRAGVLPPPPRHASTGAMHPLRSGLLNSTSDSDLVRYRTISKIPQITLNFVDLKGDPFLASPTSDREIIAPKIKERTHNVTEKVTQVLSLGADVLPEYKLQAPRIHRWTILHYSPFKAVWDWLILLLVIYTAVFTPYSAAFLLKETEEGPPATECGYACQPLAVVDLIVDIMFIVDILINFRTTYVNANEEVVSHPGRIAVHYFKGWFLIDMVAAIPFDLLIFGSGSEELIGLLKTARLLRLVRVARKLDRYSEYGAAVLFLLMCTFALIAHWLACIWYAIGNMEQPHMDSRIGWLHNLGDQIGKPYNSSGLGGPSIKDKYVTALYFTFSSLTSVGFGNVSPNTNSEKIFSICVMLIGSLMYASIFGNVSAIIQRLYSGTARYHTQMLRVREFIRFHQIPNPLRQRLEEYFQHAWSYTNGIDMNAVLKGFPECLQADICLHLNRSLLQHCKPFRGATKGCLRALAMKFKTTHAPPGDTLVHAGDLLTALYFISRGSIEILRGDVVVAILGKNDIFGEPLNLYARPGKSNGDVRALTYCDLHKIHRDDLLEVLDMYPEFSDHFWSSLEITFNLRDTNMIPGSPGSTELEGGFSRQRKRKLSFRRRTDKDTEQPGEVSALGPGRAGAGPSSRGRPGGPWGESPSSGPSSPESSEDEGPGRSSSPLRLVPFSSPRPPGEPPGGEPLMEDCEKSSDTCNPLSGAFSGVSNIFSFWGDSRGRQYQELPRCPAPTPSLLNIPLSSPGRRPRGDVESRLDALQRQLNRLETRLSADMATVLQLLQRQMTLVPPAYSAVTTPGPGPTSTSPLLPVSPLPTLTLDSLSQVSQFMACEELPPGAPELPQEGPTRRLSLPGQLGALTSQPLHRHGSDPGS", "assay": "Inhibition of human ERG by binding assay"}, "[10]": {"assay": "Mean residence time in Sprague-Dawley rat at 1 mg/kg, iv and 3 mg/kg, po administered as cassette dosing", "format": "ADME, organism-based", "conditions": "in vivo", "in_short": "as §2"}, "[11]": {"assay": "Oral bioavailability in Sprague-Dawley rat at 3 mg/kg administered as cassette dosing", "format": "ADME, organism-based", "conditions": "in vivo", "in_short": "as §2"}, "[12]": {"assay": "Drug uptake in Lewis rat blood at 3 mg/kg, po measured after 8 hrs", "format": "ADME, organism-based", "conditions": "read-out: Drug uptake", "in_short": "as §1"}, "Aurora kinase A": {"target": "T3, Aurora kinase A (Homo sapiens, UniProt O14965)", "T3 sequence (O14965 whole entry)": "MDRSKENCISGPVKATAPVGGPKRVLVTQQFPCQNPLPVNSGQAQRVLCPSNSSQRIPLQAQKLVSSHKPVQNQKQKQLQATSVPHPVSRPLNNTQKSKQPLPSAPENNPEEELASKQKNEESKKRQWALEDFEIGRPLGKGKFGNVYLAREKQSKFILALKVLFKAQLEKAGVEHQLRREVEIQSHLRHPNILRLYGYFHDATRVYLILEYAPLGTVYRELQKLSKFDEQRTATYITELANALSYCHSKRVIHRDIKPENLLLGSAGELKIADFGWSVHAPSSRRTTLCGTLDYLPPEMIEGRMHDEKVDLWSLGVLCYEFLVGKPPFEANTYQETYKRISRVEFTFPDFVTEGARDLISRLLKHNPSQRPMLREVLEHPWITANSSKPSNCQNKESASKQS", "assay": "Inhibition of aurora A kinase (unknown origin) by enzymatic assay"}, "[13]": {"target": "T1, Tyrosine-protein kinase SYK"}, "Rattus norvegicus [14]": {"tested_on": "Rattus norvegicus", "assay": "In vivo inhibition of Syk in Lewis rat assessed as reduction in antiCD32-antibody-induced SLP76 phosphorylation in peripheral blood monocytes at 3 mg/kg, po measured after 2 hrs relative to vehicle-treated control", "format": "functional", "in_short": "as §1"}, "Liver microsome [15]": {"tested_on": "Liver microsome", "assay": "Drug metabolism in rat liver microsomes assessed as pyrazole hydroxylation", "format": "ADME"}, "[16]": {"assay": "Drug uptake in Lewis rat blood at 3 mg/kg, po measured after 24 hrs", "format": "ADME, organism-based", "conditions": "read-out: Drug uptake", "in_short": "as §1"}, "Liver microsome [17]": {"tested_on": "Liver microsome", "assay": "Drug metabolism in human liver microsomes assessed as pyrazole N-demethylation", "format": "ADME"}, "Rattus norvegicus [18]": {"tested_on": "Rattus norvegicus", "assay": "In vivo inhibition of Syk in Lewis rat assessed as reduction in antiCD32-antibody-induced SLP76 phosphorylation in peripheral blood monocytes at 3 mg/kg, po measured after 8 hrs relative to vehicle-treated control", "format": "functional", "in_short": "as §1"}, "[19]": {"assay": "Toxicity in micronucleus (unknown origin) by micronucleus test"}, "Liver microsome [20]": {"tested_on": "Liver microsome", "assay": "Drug metabolism in human liver microsomes assessed as pyrazole hydroxylation", "format": "ADME"}, "[21]": {"target": "T2, Voltage-gated inwardly rectifying potassium channel KCNH2", "assay": "Inhibition of human ERG by automated patch clamp assay"}, "Rattus norvegicus [22]": {"tested_on": "Rattus norvegicus", "assay": "Dose normalized Cmax in Sprague-Dawley rat at 1 mg/kg, iv and 3 mg/kg, po administered as cassette dosing", "format": "ADME, organism-based", "conditions": "in vivo", "in_short": "as §2"}, "Liver": {"tested_on": "Liver", "assay": "Drug level in rat liver at 1 mg/kg, iv", "format": "ADME, organism-based", "conditions": "in vivo", "in_short": "as §3"}, "Liver microsome [23]": {"tested_on": "Liver microsome", "assay": "Drug metabolism in rat liver microsomes assessed as lactam hydroxylation", "format": "ADME"}, "[24]": {"target": "T1, Tyrosine-protein kinase SYK", "assay": "Inhibition of Syk in anti-igM stimulated human Ramos B cells assessed as phospho-BLNK level preincubated for 30 mins followed by anti-IgM stimulation measured after 15 mins by flow cytometric analysis", "format": "cell-based"}, "[25]": {"assay": "Volume of distribution at steady state in Sprague-Dawley rat at 1 mg/kg, iv and 3 mg/kg, po administered as cassette dosing", "format": "ADME, organism-based", "conditions": "in vivo, read-out: Vdss", "in_short": "as §2"}}, "note": "Calls of active or inactive are those of the source. The rule behind the calls is not given here.", "data": [{"smiles": "C[C@@H](Oc1nc(-c2cnn(C(F)F)c2)cc2ncsc12)[C@H]1CNC(=O)O1", "values": [{"measurement": "concentration at 4 h", "setting": "[1]", "result": 1340, "unit": "nM"}, {"measurement": "inhibition in vivo at 3 mg/kg", "setting": "Rattus norvegicus [2]", "result": 79, "unit": "%"}, {"measurement": "Activity", "setting": "Salmonella typhimurium", "result": "Non-toxic"}, {"measurement": "clearance", "setting": "[3]", "result": 4, "unit": "mL/min/kg"}, {"measurement": "IC50", "setting": "Aurora kinase B", "result": 110, "unit": "nM"}, {"measurement": "concentration at 2 h", "setting": "[4]", "result": 1930, "unit": "nM"}, {"measurement": "Drug uptake", "setting": "Blood", "result": 1014, "unit": "ng/g"}, {"measurement": "Drug metabolism", "setting": "Liver microsome [5]", "result": "metabolite_detected"}, {"measurement": "inhibition", "setting": "Rattus norvegicus [6]", "result": "inactive"}, {"measurement": "IC50", "setting": "[7]", "result": 522, "unit": "nM"}, {"measurement": "Drug uptake", "setting": "Kidney", "result": 1433, "unit": "ng/g"}, {"measurement": "Drug metabolism", "setting": "Liver microsome [8]", "result": "metabolite_detected"}, {"measurement": "IC50", "setting": "[9]", "result": "> 30000", "unit": "nM"}, {"measurement": "MRT", "setting": "[10]", "result": 6, "unit": "h"}, {"measurement": "bioavailability", "setting": "[11]", "result": 88, "unit": "%"}, {"measurement": "concentration at 8 h", "setting": "[12]", "result": 827, "unit": "nM"}, {"measurement": "IC50", "setting": "Aurora kinase A", "result": 57, "unit": "nM"}, {"measurement": "IC50", "setting": "[13]", "result": 38, "unit": "nM"}, {"measurement": "inhibition in vivo at 3 mg/kg", "setting": "Rattus norvegicus [14]", "result": 78, "unit": "%"}, {"measurement": "Drug metabolism", "setting": "Liver microsome [15]", "result": "metabolite_detected"}, {"measurement": "concentration at 24 h", "setting": "[16]", "result": 40, "unit": "nM"}, {"measurement": "Drug metabolism", "setting": "Liver microsome [17]", "result": "metabolite_detected"}, {"measurement": "inhibition in vivo at 3 mg/kg", "setting": "Rattus norvegicus [18]", "result": 60, "unit": "%"}, {"measurement": "Activity", "setting": "[19]", "result": "Toxic"}, {"measurement": "Drug metabolism", "setting": "Liver microsome [20]", "result": "metabolite_detected"}, {"measurement": "IC50", "setting": "[21]", "result": "> 30000", "unit": "nM"}, {"measurement": "Cmax/dose", "setting": "Rattus norvegicus [22]", "result": 917, "unit": "nM"}, {"measurement": "Drug uptake", "setting": "Liver", "result": 2134, "unit": "ng/g"}, {"measurement": "Drug metabolism", "setting": "Liver microsome [23]", "result": "metabolite_detected"}, {"measurement": "IC50", "setting": "[24]", "result": 284, "unit": "nM"}, {"measurement": "Vd", "setting": "[25]", "result": 1.3, "unit": "L/kg"}]}]}
